Measurements as given in ChEMBL document CHEMBL4190374, “Structure-Function Evaluation of Imidazopyridine Derivatives Selective for δ-Subunit-Containing γ-Aminobutyric Acid Type A (GABAA) Receptors” (J Med Chem, 2018).

Tests used:
[1] = biological target: Gamma-aminobutyric acid receptor subunit alpha-4/beta-3 (Rattus norvegicus, UniProt P28471+P63079); assay: Displacement of [3H]EBOB from rat GABA-A receptor alpha4beta3 expressed in HEK293 cell membranes after 90 mins by liquid scintillation counting analysis
Sequence of Gamma-aminobutyric acid receptor subunit alpha-4/beta-3 (P28471 whole entry): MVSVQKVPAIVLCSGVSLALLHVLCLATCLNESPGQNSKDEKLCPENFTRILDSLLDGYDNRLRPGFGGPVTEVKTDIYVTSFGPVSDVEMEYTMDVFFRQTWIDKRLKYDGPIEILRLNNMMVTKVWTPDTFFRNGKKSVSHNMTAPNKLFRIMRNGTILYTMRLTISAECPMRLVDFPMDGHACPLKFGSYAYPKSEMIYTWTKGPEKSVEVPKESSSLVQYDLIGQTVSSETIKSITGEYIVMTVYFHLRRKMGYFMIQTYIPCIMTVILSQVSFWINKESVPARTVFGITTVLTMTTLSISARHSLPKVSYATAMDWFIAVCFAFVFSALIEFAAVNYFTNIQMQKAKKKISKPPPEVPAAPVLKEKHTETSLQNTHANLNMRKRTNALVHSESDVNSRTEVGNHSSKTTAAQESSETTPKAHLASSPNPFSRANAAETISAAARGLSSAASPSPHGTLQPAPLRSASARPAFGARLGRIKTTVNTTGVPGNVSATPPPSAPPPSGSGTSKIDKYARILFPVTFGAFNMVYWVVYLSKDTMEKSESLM
Sequence of Gamma-aminobutyric acid receptor subunit alpha-4/beta-3 (P63079 whole entry): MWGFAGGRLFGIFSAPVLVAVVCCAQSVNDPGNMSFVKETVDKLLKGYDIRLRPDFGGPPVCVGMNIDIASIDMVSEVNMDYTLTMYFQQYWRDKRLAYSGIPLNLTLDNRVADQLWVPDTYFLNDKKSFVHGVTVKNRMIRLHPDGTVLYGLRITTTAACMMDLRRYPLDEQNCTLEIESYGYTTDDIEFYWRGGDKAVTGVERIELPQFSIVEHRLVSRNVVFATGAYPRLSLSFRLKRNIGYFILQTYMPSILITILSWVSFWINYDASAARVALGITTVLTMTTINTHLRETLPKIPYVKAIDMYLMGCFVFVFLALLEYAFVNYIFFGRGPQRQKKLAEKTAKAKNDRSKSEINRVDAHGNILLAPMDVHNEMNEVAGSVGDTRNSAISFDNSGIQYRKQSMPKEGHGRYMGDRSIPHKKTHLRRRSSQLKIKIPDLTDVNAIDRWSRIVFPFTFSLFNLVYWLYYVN
How it was run: (§1)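 Crude membranes from HEK 293 cells transiently Ca-phosphate-transfected with rat subunit cDNAs, harvested at 48 h. Membranes (150-200 µg protein) incubated with 3 nM [3H]EBOB in 50 mM Tris/citrate pH 7.3 plus 0.2 M NaCl. Compound up to 10 µM, final DMSO 0.1%, no GABA, 90 min at 21 °C. Bound radioligand collected by GF/C filtration and counted by scintillation.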

[2] = biological target: Gamma-aminobutyric acid receptor subunit alpha-4/beta-3/gamma-2 (Rattus norvegicus, UniProt P18508+P28471+P63079); assay: Displacement of [3H]EBOB from rat GABA-A receptor alpha4beta3gamma2 expressed in HEK293 cell membranes after 90 mins by liquid scintillation counting analysis; how it was run: as §1
Sequence of Gamma-aminobutyric acid receptor subunit alpha-4/beta-3/gamma-2 (P18508 whole entry): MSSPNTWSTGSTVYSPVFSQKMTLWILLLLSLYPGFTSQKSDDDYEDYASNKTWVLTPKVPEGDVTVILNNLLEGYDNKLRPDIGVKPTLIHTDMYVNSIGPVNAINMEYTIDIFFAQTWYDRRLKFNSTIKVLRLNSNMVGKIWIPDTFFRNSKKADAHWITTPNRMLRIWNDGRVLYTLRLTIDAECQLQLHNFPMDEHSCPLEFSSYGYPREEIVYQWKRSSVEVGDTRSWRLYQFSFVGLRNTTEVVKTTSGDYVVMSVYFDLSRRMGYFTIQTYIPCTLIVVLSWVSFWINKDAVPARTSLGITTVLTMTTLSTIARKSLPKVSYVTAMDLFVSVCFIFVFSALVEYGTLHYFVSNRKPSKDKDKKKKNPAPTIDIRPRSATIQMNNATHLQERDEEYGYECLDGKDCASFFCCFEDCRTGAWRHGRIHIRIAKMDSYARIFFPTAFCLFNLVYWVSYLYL
Sequence of Gamma-aminobutyric acid receptor subunit alpha-4/beta-3/gamma-2 (P28471 whole entry): as the sequence (P28471 whole entry) above
Sequence of Gamma-aminobutyric acid receptor subunit alpha-4/beta-3/gamma-2 (P63079 whole entry): as the sequence (P63079 whole entry) above

[3] = biological target: Gamma-aminobutyric acid receptor subunit alpha-6/beta-3/delta (Rattus norvegicus, UniProt P18506+P30191+P63079); assay: Displacement of [3H]EBOB from rat GABA-A receptor alpha6beta3delta expressed in HEK293 cell membranes after 90 mins by liquid scintillation counting analysis; how it was run: as §1
Sequence of Gamma-aminobutyric acid receptor subunit alpha-6/beta-3/delta (P18506 whole entry): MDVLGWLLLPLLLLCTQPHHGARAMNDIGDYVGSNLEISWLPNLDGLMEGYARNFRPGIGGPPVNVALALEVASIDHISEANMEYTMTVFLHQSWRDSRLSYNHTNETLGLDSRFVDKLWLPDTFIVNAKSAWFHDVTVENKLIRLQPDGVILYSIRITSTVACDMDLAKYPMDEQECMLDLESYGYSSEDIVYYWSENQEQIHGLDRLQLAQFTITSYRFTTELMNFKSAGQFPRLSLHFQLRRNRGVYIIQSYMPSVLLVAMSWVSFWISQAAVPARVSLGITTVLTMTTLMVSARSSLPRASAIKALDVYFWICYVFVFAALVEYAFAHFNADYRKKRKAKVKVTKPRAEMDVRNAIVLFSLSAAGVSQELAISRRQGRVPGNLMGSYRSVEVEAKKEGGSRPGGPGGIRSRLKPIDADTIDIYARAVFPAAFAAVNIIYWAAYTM
Sequence of Gamma-aminobutyric acid receptor subunit alpha-6/beta-3/delta (P30191 whole entry): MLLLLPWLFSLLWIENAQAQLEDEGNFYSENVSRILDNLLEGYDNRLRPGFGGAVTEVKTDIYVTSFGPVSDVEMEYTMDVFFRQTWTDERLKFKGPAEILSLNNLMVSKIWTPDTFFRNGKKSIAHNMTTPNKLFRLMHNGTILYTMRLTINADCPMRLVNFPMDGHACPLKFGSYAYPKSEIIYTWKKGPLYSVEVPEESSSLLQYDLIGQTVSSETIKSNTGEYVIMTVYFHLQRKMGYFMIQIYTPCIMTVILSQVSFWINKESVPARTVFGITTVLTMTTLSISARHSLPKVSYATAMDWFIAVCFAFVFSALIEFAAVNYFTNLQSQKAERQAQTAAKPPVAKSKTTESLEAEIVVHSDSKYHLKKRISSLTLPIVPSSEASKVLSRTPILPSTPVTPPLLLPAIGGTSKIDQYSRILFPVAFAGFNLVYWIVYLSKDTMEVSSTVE
Sequence of Gamma-aminobutyric acid receptor subunit alpha-6/beta-3/delta (P63079 whole entry): as the sequence (P63079 whole entry) above

[4] = biological target: Gamma-aminobutyric acid receptor subunit alpha-6/beta-2 (Rattus norvegicus, UniProt P30191+P63138); assay: Displacement of [3H]EBOB from rat GABA-A receptor alpha6beta2 expressed in HEK293 cell membranes after 90 mins by liquid scintillation counting analysis; how it was run: as §1
Sequence of Gamma-aminobutyric acid receptor subunit alpha-6/beta-2 (P30191 whole entry): as the sequence (P30191 whole entry) above
Sequence of Gamma-aminobutyric acid receptor subunit alpha-6/beta-2 (P63138 whole entry): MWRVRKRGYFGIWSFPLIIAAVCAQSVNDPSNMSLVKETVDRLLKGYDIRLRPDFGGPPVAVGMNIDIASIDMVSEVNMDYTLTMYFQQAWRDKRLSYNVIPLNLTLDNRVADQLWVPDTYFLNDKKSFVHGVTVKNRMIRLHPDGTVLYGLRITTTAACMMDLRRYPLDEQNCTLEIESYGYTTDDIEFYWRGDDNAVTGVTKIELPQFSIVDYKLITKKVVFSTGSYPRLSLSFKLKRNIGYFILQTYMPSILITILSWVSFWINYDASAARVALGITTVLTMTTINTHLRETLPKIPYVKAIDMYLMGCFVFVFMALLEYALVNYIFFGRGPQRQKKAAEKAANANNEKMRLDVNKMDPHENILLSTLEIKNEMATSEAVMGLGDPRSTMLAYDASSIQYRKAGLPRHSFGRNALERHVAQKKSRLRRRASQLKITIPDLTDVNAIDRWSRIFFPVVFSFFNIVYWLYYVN

[5] = biological target: Gamma-aminobutyric acid receptor subunit alpha-6/beta-2/delta (Rattus norvegicus, UniProt P18506+P30191+P63138); assay: Displacement of [3H]EBOB from rat GABA-A receptor alpha6beta2delta expressed in HEK293 cell membranes after 90 mins by liquid scintillation counting analysis; how it was run: as §1
Sequence of Gamma-aminobutyric acid receptor subunit alpha-6/beta-2/delta (P18506 whole entry): as the sequence (P18506 whole entry) above
Sequence of Gamma-aminobutyric acid receptor subunit alpha-6/beta-2/delta (P30191 whole entry): as the sequence (P30191 whole entry) above
Sequence of Gamma-aminobutyric acid receptor subunit alpha-6/beta-2/delta (P63138 whole entry): as the sequence (P63138 whole entry) above

[6] = biological target: T1, Gamma-aminobutyric acid receptor subunit alpha-4/beta-3 (Rattus norvegicus) (UniProt P28471+P63079); assay: Displacement of [3H]EBOB from rat GABA-A receptor alpha4beta3 expressed in HEK293 cell membranes up to 10 uM after 90 mins by liquid scintillation counting analysis relative to control; how it was run: as §1
[7] = biological target: Gamma-aminobutyric acid receptor subunit alpha-6/beta-2 (Rattus norvegicus) (UniProt P30191+P63138); assay: Displacement of [3H]EBOB from rat GABA-A receptor alpha6beta2 expressed in HEK293 cell membranes up to 10 uM after 90 mins by liquid scintillation counting analysis relative to control; how it was run: as §1
[8] = biological target: GABA A receptor alpha-6/beta-2/gamma-2 (Rattus norvegicus) (UniProt P18508+P30191+P63138); assay: Displacement of [3H]EBOB from rat GABA-A receptor alpha6beta2gamma2 expressed in HEK293 cell membranes up to 10 uM after 90 mins by liquid scintillation counting analysis relative to control; how it was run: as §1
[9] = organism: Rattus norvegicus; assay: Selectivity ratio of IC50 for rat GABA-A receptor alpha4beta3 expressed in HEK293 cells to IC50 for rat GABA-A receptor alpha4beta3delta expressed in HEK293 cells; format: cell-based
[10] = biological target: Gamma-aminobutyric acid receptor subunit alpha-1/beta-3 (Rattus norvegicus, UniProt P62813+P63079); assay: Modulation of rat […] GABA-A receptor alpha1beta3 expressed in HEK293 cells in presence of GABA by patch-clamp assay; format: cell-based
Sequence of Gamma-aminobutyric acid receptor subunit alpha-1/beta-3 (P62813 whole entry): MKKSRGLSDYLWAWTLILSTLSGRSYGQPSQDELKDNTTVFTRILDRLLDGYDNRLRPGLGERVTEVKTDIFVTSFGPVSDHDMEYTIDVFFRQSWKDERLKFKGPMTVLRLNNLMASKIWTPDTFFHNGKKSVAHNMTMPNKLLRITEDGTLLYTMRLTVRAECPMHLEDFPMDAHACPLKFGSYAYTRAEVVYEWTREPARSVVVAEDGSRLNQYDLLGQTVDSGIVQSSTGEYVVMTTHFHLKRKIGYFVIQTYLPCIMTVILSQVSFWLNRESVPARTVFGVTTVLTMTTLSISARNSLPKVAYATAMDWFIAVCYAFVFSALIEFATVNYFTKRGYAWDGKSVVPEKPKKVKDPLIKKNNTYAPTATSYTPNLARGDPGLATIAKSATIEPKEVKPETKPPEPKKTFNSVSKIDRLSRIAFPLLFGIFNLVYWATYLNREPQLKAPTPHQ
Sequence of Gamma-aminobutyric acid receptor subunit alpha-1/beta-3 (P63079 whole entry): as the sequence (P63079 whole entry) above
How it was run: (§2)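 Whole-cell patch clamp on eGFP-co-transfected HEK 293 cells expressing rat subunits, recorded 48 h post-transfection. KCl/KOH-based pipette solution, pH 7.2. Rising compound concentrations up to 10 µM co-applied with the receptor-specific GABA EC20. Peak currents fitted to a logistic function giving EC50, Hill coefficient and % modulation, mean ± S.E. of n experiments.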

[11] = biological target: Gamma-aminobutyric acid receptor subunit alpha-6/beta-3 (Rattus norvegicus, UniProt P30191+P63079); assay: Modulation of rat […] GABA-A receptor alpha6beta3 expressed in HEK293 cells in presence of GABA by patch-clamp assay; format: cell-based
Sequence of Gamma-aminobutyric acid receptor subunit alpha-6/beta-3 (P30191 whole entry): as the sequence (P30191 whole entry) above
Sequence of Gamma-aminobutyric acid receptor subunit alpha-6/beta-3 (P63079 whole entry): as the sequence (P63079 whole entry) above
How it was run: (§3)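 Rat GABA-A subunits were transiently co-transfected with eGFP into HEK293 cells on coverslips. Fluorescent cells were recorded by whole-cell patch clamp 48 h later; bath pH 7.4, KCl/KOH pipette pH 7.2. Compound was applied at increasing concentrations up to 10 µM with the receptor-specific GABA EC20. Peak currents were fitted logistically for EC50, Hill and % modulation, as mean ± S.E.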

[12] = biological target: T2, Gamma-aminobutyric acid receptor subunit alpha-1/beta-3 (Rattus norvegicus) (UniProt P62813+P63079); assay: Modulation of rat […] GABA-A receptor alpha1beta3 expressed in HEK293 cells up to 10 uM in presence of GABA by patch-clamp assay relative to control; format: cell-based; how it was run: as §2
[13] = biological target: Gamma-aminobutyric acid receptor subunit alpha-6/beta-3/gamma-2 (Rattus norvegicus) (UniProt P18508+P30191+P63079); assay: Modulation of rat […] GABA-A receptor alpha6beta3gamma2 expressed in HEK293 cells up to 10 uM in presence of GABA by patch-clamp assay relative to control; format: cell-based; how it was run: as §3
[14] = biological target: T2, Gamma-aminobutyric acid receptor subunit alpha-1/beta-3 (Rattus norvegicus); assay: Agonist activity at rat […] GABA-A receptor alpha1beta3 expressed in HEK293 cells assessed as ratio of I0 to GABA Imax at 10 uM in absence of GABA by patch-clamp assay; format: cell-based
How it was run: (§4)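 Whole-cell patch clamp on single fluorescent HEK 293 cells 48 h after transient co-transfection with rat subunit cDNAs plus eGFP. Extracellular solution 135 mM NaCl, 5.3 mM KCl, 2 mM CaCl2, 2 mM MgSO4, 10 mM HEPES pH 7.4, perfused 3 mL/min. Compound at 10 µM without GABA. Current expressed relative to 1 mM GABA at the same receptor (I0/Imax GABA), mean ± S.D. of n experiments.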

[15] = biological target: Gamma-aminobutyric acid receptor subunit alpha-1/beta-3/gamma-2 (Rattus norvegicus) (UniProt P18508+P62813+P63079); assay: Agonist activity at rat […] GABA-A receptor alpha1beta3gamma2 expressed in HEK293 cells assessed as ratio of I0 to GABA Imax at 10 uM in absence of GABA by patch-clamp assay; format: cell-based; how it was run: as §4
[16] = biological target: T1, Gamma-aminobutyric acid receptor subunit alpha-4/beta-3 (Rattus norvegicus); assay: Agonist activity at rat […] GABA-A receptor alpha4beta3 expressed in HEK293 cells assessed as ratio of I0 to GABA Imax at 10 uM in absence of GABA by patch-clamp assay; format: cell-based; how it was run: as §4
[17] = biological target: Gamma-aminobutyric acid receptor subunit alpha-6/beta-3/delta (Rattus norvegicus) (UniProt P18506+P30191+P63079); assay: Agonist activity at rat […] GABA-A receptor alpha6beta3delta expressed in HEK293 cells assessed as ratio of I0 to GABA Imax at 10 uM in absence of GABA by patch-clamp assay; format: cell-based; how it was run: as §4
[18] = organism: Rattus norvegicus; assay: Selectivity ratio of IC50 for rat GABA-A receptor alpha6beta3delta expressed in HEK293 cells to IC50 for rat GABA-A receptor alpha6beta2delta expressed in HEK293 cells; format: cell-based

## O=C(Nc1c(-c2cccs2)nc2c(Br)cc(Br)cn12)c1ccc(Cl)cc1
[1]
  IC50: 1860 nM
[2]
  IC50: 3290 nM
[3]
  IC50: 310 nM
[4]
  IC50: 630 nM
[5]
  IC50: 150 nM
[6]
  Imax: 80%
[7]
  Imax: 93%
[8]
  Imax: 89%
[9]
  Ratio IC50: 4
[10]
  EC50: 100 nM
[11]
  EC50: 170 nM
[12]
  Activity: 35%
[13]
  Activity: 157%
[14]
  Ratio: 0.074
[15]
  Ratio: 0.058
[16]
  Ratio: 0.124
[17]
  Ratio: 1.04
[18]
  Ratio IC50: 2
